From ChEMBL document CHEMBL1255381, “Golgicide A reveals essential roles for GBF1 in Golgi assembly and function” (Nat Chem Biol, 2009)
pIC50: −log10 of the molar value. Active and inactive are the calls of the source.

Experiments:
[1] = tested on: Vero; assay: Inhibition of GBF1 in african green monkey Vero cells assessed as rapid COPI redistribution from golgi at 10 uM after 5 mins by immunofluorescence method; type: cell-based; conditions: Chlorocebus sabaeus
[2] = tested on: Vero; assay: Inhibition of GBF1 in african green monkey Vero cells assessed as rapid AP-1 dispersal from golgi membranes at 10 uM after 5 mins by immunofluorescence method; type: cell-based; conditions: Chlorocebus sabaeus
[3] = tested on: Vero; assay: Inhibition of GBF1 in african green monkey Vero cells assessed as rapid GGA3 dispersal from trans golgi network at 10 uM after 5 mins by immunofluorescence method; type: cell-based; conditions: Chlorocebus sabaeus
[4] = tested on: Vero; assay: Inhibition of GBF1 in african green monkey Vero cells assessed as induction of betaCOP dispersal from golgi membranes at 10 uM after 5 mins by immunofluorescence method; type: cell-based; conditions: Chlorocebus sabaeus
[5] = tested on: Vero; assay: Inhibition of GBF1 in african green monkey Vero cells assessed as colocalization with ERGIC-53 marker in ER-golgi intermediate compartment by immunofluorescence method; type: cell-based; conditions: Chlorocebus sabaeus
[6] = tested on: Vero; assay: Effect on BIG1 distribution from golgi in african green monkey Vero cells by immunofluorescence method; type: functional, cell-based; conditions: Chlorocebus sabaeus
[7] = tested on: Vero; assay: Effect on BIG2 distribution from golgi in african green monkey Vero cells by immunofluorescence method; type: functional, cell-based; conditions: Chlorocebus sabaeus
[8] = tested on: Vero; assay: Inhibition of GBF1 in african green monkey Vero cells overexpressing BIG1 assessed as punctate and diffuse distribution of medial-Golgi marker giantin from golgi at 10 uM after 1 hr by immunofluorescence method; type: cell-based; conditions: Chlorocebus sabaeus
[9] = tested on: Vero; assay: Inhibition of GBF1 in african green monkey Vero cells overexpressing BIG1 assessed as distribution of trans-Golgi marker TGN46 from TGN at 10 uM after 1 hr by immunofluorescence method; type: cell-based; conditions: Chlorocebus sabaeus
[10] = tested on: MDCK; assay: Effect on golgi morphology in MDCK cells at 10 uM after 1 hr by immunofluorescence method; type: functional, cell-based; conditions: Canis lupus familiaris
Outline: (§1)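 MDCK cells (EMEM, 10% FCS) and Vero cells, untreated or given compound 10 μM for 1 h; fixed and immunostained for βCOP and Golgi markers; distribution compared by immunofluorescence.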

[11] = tested on: MDCK; assay: Induction of betaCOP distribution from golgi membranes in MDCK cells at 10 uM after 1 hr by immunofluorescence method; type: functional, cell-based; conditions: Canis lupus familiaris; outline: as §1
[12] = tested on: Vero; assay: Inhibition of GBF1 M832L mutant in african green monkey Vero cells assessed as effect on betaCOP localization from golgi at 100 uM by immunofluorescence method; type: cell-based; conditions: Chlorocebus sabaeus
[13] = tested on: Vero; assay: Inhibition of GBF1 M832L mutant in african green monkey Vero cells assessed as effect on TGN46 localization from golgi at 100 uM by immunofluorescence method; type: cell-based; conditions: Chlorocebus sabaeus
[14] = tested on: Vero; assay: Inhibition of GBF1 M832L mutant in african green monkey Vero cells assessed as effect on GM130 localization from golgi at 100 uM by immunofluorescence method; type: cell-based; conditions: Chlorocebus sabaeus
[15] = tested on: Vero; assay: Inhibition of GBF1 R843A mutant in african green monkey Vero cells mutant assessed as effect on change in golgi morphology at 10 uM after 1 hr by immunofluorescence method; type: cell-based; conditions: Chlorocebus sabaeus
Outline: (§2)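 Vero cells transiently transfected (Lipofectamine 2000) with HA-tagged GBF1 wild type or R843A, K844A, Q845A or N846A mutant; after 36 h exposed 60 min to compound 10 μM, fixed, stained anti-HA and anti-giantin; Golgi morphology scored in expressing cells.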

[16] = tested on: Vero; assay: Inhibition of GBF1 Q845A mutant in african green monkey Vero cells mutant assessed as effect on change in golgi morphology at 10 uM after 1 hr by immunofluorescence method; type: cell-based; conditions: Chlorocebus sabaeus; outline: as §2
[17] = tested on: Vero; assay: Inhibition of GBF1 N846A mutant in african green monkey Vero cells mutant assessed as effect on change in golgi morphology at 10 uM after 1 hr by immunofluorescence method; type: cell-based; conditions: Chlorocebus sabaeus; outline: as §2
[18] = tested on: Vero; assay: Inhibition of GBF1 K844A mutant in african green monkey Vero cells mutant assessed as effect on change in golgi morphology at 10 uM after 1 hr by immunofluorescence method; type: cell-based; conditions: Chlorocebus sabaeus; outline: as §2
[19] = tested on: Vero; assay: Inhibition of GBF1 in african green monkey Vero cells assessed as Arf1 activation at 10 uM after 1 hr; type: cell-based; conditions: Chlorocebus sabaeus
[20] = tested on: Vero; assay: Inhibition of Arf1 in african green monkey Vero cells assessed as decrease in Arf1-GTP levels at 10 ug/ml after 1 hr; type: cell-based; conditions: Chlorocebus sabaeus
Outline: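 Vero cells transduced with adenoviral Arf1-V5, alone or with GBF1-ML-HA; next day reseeded, then 45 min at 37°C with medium, BFA 10 µg/ml or compound 10 μM. Lysates pulled down with GGA3 VHS-GAT-GST on glutathione agarose, 30 min 4°C; Arf1-GTP by anti-V5 Western, band densitometry, duplicate experiments averaged.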

[21] = tested on: Vero; assay: Inhibition of GBF1-M832L mutant in african green monkey Vero cells assessed as Arf1 activation at 10 uM after 1 hr; type: cell-based; conditions: Chlorocebus sabaeus
[22] = tested on: Vero; assay: Inhibition of GBF1 in african green monkey Vero cells assessed as tsVSVG-GFP transport to plasma membrane at 10 uM by immunofluorescence method; type: cell-based; conditions: Chlorocebus sabaeus
Outline: (§3)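 Vero cells co-transfected with tsVSVG-GFP (ts045) and optionally GBF1-HA WT or M832L; held 12-16 h at 42°C for ER arrest, then cycloheximide 100 µg/ml plus compound 10 µM or BFA 10 µg/ml, shifted to 32°C for various times (up to 4 h); fixed, anti-HA stained, transport imaged.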

[23] = tested on: Vero; assay: Inhibition of GBF1-M832L mutant in african green monkey Vero cells assessed as tsVSVG-GFP transport to plasma membrane at 10 uM by immunofluorescence method; type: cell-based; conditions: Chlorocebus sabaeus; outline: as §3
[24] = tested on: Vero; assay: Inhibition of GBF1 in african green monkey Vero cells assessed as colocalization of tsVSVG-GFP with […] at 10 uM by immunofluorescence method; type: cell-based; conditions: Chlorocebus sabaeus
[25] = tested on: Vero; assay: Inhibition of GBF1-M832L mutant in african green monkey Vero cells assessed as colocalization of tsVSVG-GFP with […] at 10 uM by immunofluorescence method; type: cell-based; conditions: Chlorocebus sabaeus
[26] = tested on: Vero; assay: Inhibition of GBF1 mediated NPY-GFP secretion in african green monkey Vero cells at 10 uM by immunofluorescence method; type: cell-based; conditions: Chlorocebus sabaeus
[27] = tested on: Vero; assay: Inhibition of GBF1-M832L mutant mediated NPY-GFP secretion in african green monkey Vero cells at 10 uM by immunofluorescence method; type: cell-based; conditions: Chlorocebus sabaeus
[28] = tested on: Vero; assay: Inhibition of GBF1 in african green monkey Vero cells assessed as inhibition of StxB-SS retrogade transport from endosomes to TGN at 10 uM by immunofluorescence method; type: cell-based; conditions: Chlorocebus sabaeus
[29] = tested on: Vero; assay: Inhibition of Arf1 in african green monkey Vero cells assessed as inhibition of StxB-SS retrogade transport from endosomes to TGN at 10 ug/ml by immunofluorescence method; type: cell-based; conditions: Chlorocebus sabaeus
[30] = tested on: Vero; assay: Inhibition of GBF1 M832L in african green monkey Vero cells assessed as inhibition of StxB-SS retrogade transport from endosomes to TGN at 10 uM by immunofluorescence method; type: cell-based; conditions: Chlorocebus sabaeus
[31] = tested on: Vero; assay: cells; type: functional, cell-based; conditions: Chlorocebus sabaeus, 0.5 h
[32] = tested on: Vero; assay: Inhibition of GBF1 in african green monkey Vero cells assessed as punctate and diffuse distribution of medial-Golgi marker giantin […] at 10 uM after 1 hr by immunofluorescence method; type: cell-based; conditions: Chlorocebus sabaeus
[33] = tested on: Vero; assay: Induction of GBF1 in african green monkey Vero cells assessed as punctate and diffuse distribution of cis-Golgi marker GM130 from TGN at 10 uM after 1 hr by immunofluorescence method; type: cell-based; conditions: Chlorocebus sabaeus
[34] = tested on: Vero; assay: Inhibition of Arf1 in african green monkey Vero cells assessed as punctate and diffuse distribution of medial-Golgi marker giantin at 10 ug/ml after 1 hr by immunofluorescence method; type: cell-based; conditions: Chlorocebus sabaeus
[35] = tested on: Vero; assay: Inhibition of GBF1 in african green monkey Vero cells assessed as giantin positive punctate structures in contact with Sec31-positive ER exit site at 10 uM after 1 hr by immunofluorescence method; type: cell-based; conditions: Chlorocebus sabaeus
Outline: (§4)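 Vero cells given BFA 10 μg/ml or compound 10 μM for 60 min, fixed, co-stained for giantin and ER exit site marker Sec31; giantin puncta relative to ERES scored by immunofluorescence.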

[36] = tested on: Vero; assay: Inhibition of Arf1 in african green monkey Vero cells assessed as giantin positive punctate structures in contact with Sec31-positive ER exit site at 10 ug/ml after 1 hr by immunofluorescence method; type: cell-based; conditions: Chlorocebus sabaeus; outline: as §4
[37] = tested on: Vero; assay: Effect on disruption of microtubules in african green monkey Vero cells at 10 uM after 30 mins by immunofluorescence method; type: functional, cell-based; conditions: Chlorocebus sabaeus
Outline: (§5)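 Vero cells (DMEM, 10% FCS, 1% nonessential amino acids, 37°C, 5% CO2) exposed 30 min at 37°C to compound, DMSO, nocodazole or cytochalasin B; fixed and immunostained for microtubules or actin; scored by immunofluorescence microscopy.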

[38] = tested on: Vero; assay: Effect on depolymerization of actin microfilaments in african green monkey Vero cells at 10 uM after 30 mins by immunofluorescence method; type: functional, cell-based; conditions: Chlorocebus sabaeus; outline: as §5
[39] = tested on: Vero; assay: Effect on transit of transferrin through endocytic and recycling pathway in african green monkey Vero cells at 10 uM after 1 hr by immunofluorescence method; type: functional, cell-based; conditions: Chlorocebus sabaeus

Fc1cc(F)c2c(c1)[C@H]1C=CC[C@H]1C(c1cccnc1)N2 (some centres undefined) [GOLGICIDE A]
inactive: inhibition [2] | inhibition [3] | Activity [6] | Activity [7] | inhibition [8] | inhibition [9] | Activity [10] | Activity [11] | inhibition [12] | inhibition [13] | inhibition [14] | inhibition [15] | inhibition [16] | inhibition [17] | inhibition [18] | inhibition [21] | inhibition [23] | inhibition [25] | inhibition [27] | Activity [37] | Activity [38] | Activity [39]
5.48: pIC50 [31]
75%: inhibition [20]
34%: inhibition [19]
active: inhibition [1] | inhibition [4] | inhibition [5] | inhibition [22] | inhibition [24] | inhibition [26] | inhibition [28] | inhibition [29] | inhibition [30] | inhibition [32] | Activity [33] | inhibition [34] | inhibition [35] | inhibition [36]
